Experimental findings from ChEMBL document CHEMBL4152387, “Discovery of a Potent Grp94 Selective Inhibitor with Anti-Inflammatory Efficacy in a Mouse Model of Ulcerative Colitis” (J Med Chem, 2018) are described below.

Active and inactive are the calls of the source. The rule behind the calls is not given here.

For series [1], the target named is Heat shock protein HSP 90-alpha (Homo sapiens, UniProt P07900). Nature of the series: Inhibition of FITC-geldanamycin binding to human His-tagged HSP90alpha N-terminal domain (1 to 236 residues) expressed in Escherichia coli BL21star (DE3) at 100 uM after 4 hrs by FP assay relative to control. A digest of the protocol:
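Hsp90αN (15 nM final) with GM-FITC (6 nM final) and compound in HEPES/KCl/MgCl2 buffer pH 7.4 with NP40, DTT, BGG; 4 h at 4 °C in dark; FP at ex 485/em 535 nm; inhibition computed against GM-FITC-only and protein-plus-probe controls; n = 3.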

For a further series, the species on record is Canis lupus familiaris. Nature of the series: Inhibition of FITC-geldanamycin binding to dog GST-tagged GRP94 N41 deletion mutant (69 to 337 residues) expressed in Escherichia coli BL21star (DE3) at 100 uM after 4 hrs by FP assay relative to control.
Series [2] can be described thus: Inhibition of FITC-geldanamycin binding to dog GST-tagged GRP94 N41 deletion mutant (69 to 337 residues) expressed in Escherichia coli BL21star (DE3) after 4 hrs by GM-FITC-based FP assay. The arrangement: species or system Canis lupus familiaris.

By inhibition is commonly meant the drop in the measured response relative to a control, in per cent. A word on the IC50: it is the concentration that gives 50% inhibition. Read a high IC50 as lower potency. With `Cc1cccc(-c2ccc(N[C@H]3CC[C@H](O)CC3)c(C(N)=O)c2)c1C`, in series [1], the “inhibition (INH)” value is on record as “Not Active”. In the series listed under Canis lupus familiaris, this compound gave an inhibition of 81%. In series [2], this compound displayed an IC50 of 460 nM.

For the compound `NC(=O)c1cc(-c2ccc(Cl)c(Cl)c2)ccc1N[C@H]1CC[C@H](O)CC1`, in series [1], the “inhibition (INH)” value is “Not Active”. In addition, the inhibition in the series filed under Canis lupus familiaris came out at 100%. The IC50 in series [2] was 600 nM.

Take `CC(C)c1ccc(-c2ccc(NC3CCOCC3)c(C(N)=O)c2)cc1`: the “inhibition (INH)” value in series [1] is on record as “Not Active”. Besides, the inhibition in the series filed under Canis lupus familiaris was found to be 100%. Besides, the IC50 in series [2] was 73 nM.

Regarding `CC(C)CNc1ccc(-c2ccc(C(C)C)cc2)cc1C(N)=O`, the “inhibition (INH)” value in series [1] is recorded as “Not Active”. For the same compound, in the series listed under Canis lupus familiaris, the inhibition was determined as 96%. Moreover, in series [2], the half-maximal inhibitory concentration (IC50) worked out at 2320 nM.

For the compound `CC(C)c1ccc(-c2ccc(NC3CCCC3)c(C(N)=O)c2)cc1`, the “inhibition (INH)” value in series [1] was “Not Active”. The same compound yielded an inhibition in the series listed under Canis lupus familiaris of 89%. Further, the IC50 in series [2] was 3110 nM.

As for `NC(=O)c1cc(-c2ccc(Cl)cc2)ccc1N[C@H]1CC[C@H](O)CC1`, in series [1], the “inhibition (INH)” value was “Not Active”. The compound further returned an inhibition in the series filed under Canis lupus familiaris of 100%. The half-maximal inhibitory concentration (IC50) in series [2] stood at 170 nM.

`CC(C)c1ccc(-c2ccc(N[C@H]3CCOC3)c(C(N)=O)c2)cc1`: the “inhibition (INH)” value in series [1] is given as “Not Active”. The compound also displayed an inhibition in the series filed under Canis lupus familiaris of 95%. Also, the half-inhibitory concentration (IC50) in series [2] was 130 nM.

Take `NC(=O)c1cc(-c2ccccc2)ccc1N[C@H]1CC[C@H](O)CC1`: the “inhibition (INH)” value in series [1] is “Not Active”. This compound showed an inhibition in the series filed under Canis lupus familiaris of 93%. Moreover, the IC50 in series [2] was found to be 2770 nM.

With `CC(C)c1ccc(-c2ccc(NC3CCN(C(=O)CN)CC3)c(C(N)=O)c2)cc1`, the “inhibition (INH)” value in series [1] is given as “Not Active”. Also, the inhibition in the series listed under Canis lupus familiaris came to 100%. This compound also registered an IC50 in series [2] of 210 nM.

For the compound `Cc1ccc(-c2ccc(N[C@H]3CC[C@H](O)CC3)c(C(N)=O)c2)c(C)c1`, the “inhibition (INH)” value in series [1] was “Not Active”. In addition, the inhibition in the series filed under Canis lupus familiaris came to 91%. Further, the half-maximal inhibitory concentration (IC50) in series [2] is 1220 nM.

Consider `CC1(C)CC(=O)c2c(C(F)(F)F)nn(-c3ccc(C(N)=O)c(N[C@H]4CC[C@H](O)CC4)c3)c2C1` [SNX-2112], for which the inhibition in the series listed under Canis lupus familiaris turned out to be 100%. The same compound returned a half-maximal inhibitory concentration (IC50) in series [2] of 97 nM.

`Cc1ccc(-c2ccc(N[C@H]3CC[C@H](O)CC3)c(C(N)=O)c2)cc1`: in series [1], the “inhibition (INH)” value was “Not Active”. The inhibition in the series filed under Canis lupus familiaris worked out at 100%. Moreover, in series [2], the IC50 came out at 340 nM.

Regarding `CC(C)c1ccc(-c2ccc(NC3CCN(C(=O)C(N)C(C)C)CC3)c(C(N)=O)c2)cc1` (centres undefined), the “inhibition (INH)” value in series [1] is recorded as “Not Active”. In the series listed under Canis lupus familiaris, this compound yielded an inhibition of 91%. The compound further came in with an IC50 in series [2] of 450 nM.

In the case of `NC(=O)c1cc(-c2cccc3ccccc23)ccc1N[C@H]1CC[C@H](O)CC1`, in series [1], the “inhibition (INH)” value is given as “Not Active”. Also, in the series filed under Canis lupus familiaris, the inhibition stood at 0%.

Take `NC(=O)c1cc(-c2ccc3ccccc3c2)ccc1N[C@H]1CC[C@H](O)CC1`: in series [1], the “inhibition (INH)” value is recorded as “Not Active”. In addition, the inhibition in the series listed under Canis lupus familiaris was determined as 75%. In series [2], the IC50 is 12600 nM.

In the case of `CC(=O)N1CCC(Nc2ccc(-c3ccc(C(C)C)cc3)cc2C(N)=O)CC1`, the “inhibition (INH)” value in series [1] is “Not Active”. The compound further had an inhibition in the series listed under Canis lupus familiaris of 100%. The IC50 in series [2] stood at 55 nM.

With `COc1ccccc1-c1ccc(N[C@H]2CC[C@H](O)CC2)c(C(N)=O)c1`, the “inhibition (INH)” value in series [1] is reported as “Not Active”. Besides, the inhibition in the series listed under Canis lupus familiaris worked out at 89%. The same compound yielded an IC50 in series [2] of 11500 nM.

As to `Cc1cccc(-c2ccc(N[C@H]3CC[C@H](O)CC3)c(C(N)=O)c2)c1`, in series [1], the “inhibition (INH)” value was “Not Active”. In the series listed under Canis lupus familiaris, this compound displayed an inhibition of 100%. The same compound registered a half-inhibitory concentration (IC50) in series [2] of 1160 nM.

With `NC(=O)c1cc(-c2ccccc2Cl)ccc1N[C@H]1CC[C@H](O)CC1`, in series [1], the “inhibition (INH)” value is on record as “Not Active”. The compound further returned an inhibition in the series listed under Canis lupus familiaris of 100%. Moreover, the concentration for half-maximal inhibition (IC50) in series [2] stood at 2720 nM.

As for `CC(C)c1ccc(-c2ccc(NC3CCN(C(=O)CCCCCN)CC3)c(C(N)=O)c2)cc1`, the “inhibition (INH)” value in series [1] is reported as “Not Active”. In the series listed under Canis lupus familiaris, the inhibition came out at 100%. For the same compound, in series [2], the IC50 is 150 nM.

`CC(C)C[C@H](N)C(=O)N1CCC(Nc2ccc(-c3ccc(C(C)C)cc3)cc2C(N)=O)CC1`: the “inhibition (INH)” value in series [1] was “Not Active”. The inhibition in the series filed under Canis lupus familiaris amounted to 89%. In series [2], this compound came in with an IC50 of 480 nM.

Take `CC(C)c1ccc(-c2ccc(NCC3CCCCC3)c(C(N)=O)c2)cc1`: the “inhibition (INH)” value in series [1] is “Not Active”. For the same compound, the inhibition entry in the series listed under Canis lupus familiaris is “inactive”.

As to `NC(=O)c1cc(-c2ccc(-n3cccc3)cc2)ccc1N[C@H]1CC[C@H](O)CC1`, the “inhibition (INH)” value in series [1] is recorded as “Not Active”. The compound further came in with an inhibition in the series listed under Canis lupus familiaris of 0%.

On to `NC(=O)c1cc(-c2cc(Cl)cc(Cl)c2)ccc1N[C@H]1CC[C@H](O)CC1`, for which the “inhibition (INH)” value in series [1] is on record as “Not Active”. Moreover, the inhibition in the series listed under Canis lupus familiaris was 66%. Besides, the IC50 in series [2] came out at 24700 nM.

Take `CC(C)c1ccc(-c2ccc(NC3CCN(C(=O)CCN)CC3)c(C(N)=O)c2)cc1`: the “inhibition (INH)” value in series [1] is given as “Not Active”. Also, the inhibition in the series filed under Canis lupus familiaris is 96%. In series [2], this compound displayed an IC50 of 220 nM.

With `CC(N)C(=O)N1CCC(Nc2ccc(-c3ccc(C(C)C)cc3)cc2C(N)=O)CC1` (centres undefined), the “inhibition (INH)” value in series [1] is given as “Not Active”. In the series listed under Canis lupus familiaris, this compound returned an inhibition of 88%. In series [2], this compound gave a half-maximal inhibitory concentration (IC50) of 370 nM.

Consider `CC(C)c1ccc(-c2ccc(NC3CCCCC3)c(C(N)=O)c2)cc1`, for which, in series [1], the “inhibition (INH)” value was “Not Active”. The inhibition in the series listed under Canis lupus familiaris was found to be 97%. This compound showed a half-maximal inhibitory concentration (IC50) in series [2] of 370 nM.

Consider `COc1ccc(-c2ccc(N[C@H]3CC[C@H](O)CC3)c(C(N)=O)c2)cc1`, for which, in series [1], the “inhibition (INH)” value is given as “Not Active”. Also, the inhibition in the series listed under Canis lupus familiaris is 100%. The compound further yielded an IC50 in series [2] of 500 nM.

On to `NC(=O)c1cc(-c2cccc(Cl)c2Cl)ccc1N[C@H]1CC[C@H](O)CC1`, for which the “inhibition (INH)” value in series [1] is reported as “Not Active”. Further, in the series listed under Canis lupus familiaris, the inhibition stood at 100%. Besides, the IC50 in series [2] was 310 nM.

Take `NC(=O)c1cc(-c2c(Cl)cccc2Cl)ccc1N[C@H]1CC[C@H](O)CC1`: the “inhibition (INH)” value in series [1] was “Not Active”. The compound also showed an inhibition in the series filed under Canis lupus familiaris of 100%. For the same compound, the 50% inhibitory concentration (IC50) in series [2] is 140 nM.

As to `CCCc1ccc(-c2ccc(N[C@H]3CC[C@H](O)CC3)c(C(N)=O)c2)cc1`, in series [1], the “inhibition (INH)” value is on record as “Not Active”. Further, the inhibition in the series filed under Canis lupus familiaris amounted to 100%. Also, the IC50 in series [2] came out at 53 nM.

With `CCc1ccccc1-c1ccc(N[C@H]2CC[C@H](O)CC2)c(C(N)=O)c1`, the “inhibition (INH)” value in series [1] is on record as “Not Active”. The same compound showed an inhibition in the series listed under Canis lupus familiaris of 92%. In series [2], this compound had an IC50 of 2060 nM.

For the compound `NC(=O)c1cc(-c2cccc(Cl)c2)ccc1N[C@H]1CC[C@H](O)CC1`, the “inhibition (INH)” value in series [1] is recorded as “Not Active”. Also, the inhibition in the series filed under Canis lupus familiaris stood at 100%. In series [2], this compound had a 50% inhibitory concentration (IC50) of 2030 nM.

`COc1cccc(-c2ccc(N[C@H]3CC[C@H](O)CC3)c(C(N)=O)c2)c1`: the “inhibition (INH)” value in series [1] was “Not Active”. In addition, in the series filed under Canis lupus familiaris, the inhibition is 100%. This compound also had a 50% inhibitory concentration (IC50) in series [2] of 4750 nM.

With `Cc1ccccc1-c1ccc(N[C@H]2CC[C@H](O)CC2)c(C(N)=O)c1`, the “inhibition (INH)” value in series [1] is on record as “Not Active”. The compound further had an inhibition in the series filed under Canis lupus familiaris of 90%. Also, the half-maximal inhibitory concentration (IC50) in series [2] amounted to 1810 nM.

Turning to `CC(C)c1ccc(-c2ccc(NC3CCNCC3)c(C(N)=O)c2)cc1`, the “inhibition (INH)” value in series [1] is on record as “Not Active”. Moreover, the inhibition in the series listed under Canis lupus familiaris was determined as 100%. In series [2], this compound gave an IC50 of 470 nM.
